Reference: publication PMC3701953 (Bioorganic & medicinal chemistry letters, 2013)
“And” between values parts separate entries of the source, which are not always exact repeats. Equal values may be shown once. Read-outs that look alike come from different tables or passages of the source.

Columns and labels:
HIV-1 NL4-3 [1] = details: read-out: anti-HIV-1 activity in cell culture EC50; MAGI cells; cited from earlier work
HIV-1 NL4-3 [2] = experiment: In vitro anti-HIV-1 NL4-3 antiviral assay in MAGI cells; type: cell-based; details: HIV-1 NL4-3, MAGI cells, mean of three determinations; for EC50: read-out: EC50 (SD), concentration for 50% inhibition of virus replication; for EC90: read-out: EC90 (SD), concentration for 90% reduction of virus replication
Procedure, shortened: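 MAGI cells carrying an LTR–β-galactosidase reporter were infected with HIV-1 in the presence of test compound. Infection and Tat expression drive the reporter through the HIV-1 LTR. Cells were lysed 6 days after infection, and β-galactosidase activity was read by chemiluminescence. Values are the mean of three determinations.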

MAGI cells = experiment: Compound toxicity in MAGI cells by MTS dye reduction; type: cell-based
CYP 2D6 = CYP 2D6 (Homo sapiens, UniProt P10635); experiment: CYP 2D6 substrate activity in pooled human liver microsomes; type: in vitro ADME; details: for Substrate Activity % ±S.D.: dextromethorphan 200 µM, relative to control (100%)
Sequence of CYP 2D6 (P10635 whole entry): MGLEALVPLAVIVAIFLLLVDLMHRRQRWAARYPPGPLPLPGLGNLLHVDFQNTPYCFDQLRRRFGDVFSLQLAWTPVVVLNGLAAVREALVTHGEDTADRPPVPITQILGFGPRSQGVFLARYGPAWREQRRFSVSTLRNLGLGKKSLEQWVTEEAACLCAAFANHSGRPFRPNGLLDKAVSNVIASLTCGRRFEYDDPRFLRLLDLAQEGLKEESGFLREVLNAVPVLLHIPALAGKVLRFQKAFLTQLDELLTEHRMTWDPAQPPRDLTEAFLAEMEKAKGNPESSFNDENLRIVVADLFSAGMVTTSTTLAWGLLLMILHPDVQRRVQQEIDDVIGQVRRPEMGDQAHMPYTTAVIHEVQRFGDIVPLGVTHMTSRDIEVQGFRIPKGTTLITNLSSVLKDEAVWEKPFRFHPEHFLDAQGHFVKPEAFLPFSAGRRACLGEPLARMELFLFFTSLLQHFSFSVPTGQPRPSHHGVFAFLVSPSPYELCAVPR
Procedure, shortened: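 Pooled human liver microsomes incubated with the probe substrate and a range of test compound concentrations in 100 mM potassium phosphate (pH 7.4) with 5 mM MgCl₂. Mixtures were preincubated 3 min at 37 °C, then started with NADPH (final 2 mM). Substrate and metabolite were quantified by reversed-phase HPLC-UV: CYP3A4, testosterone/6β-hydroxytestosterone at 254 nm; CYP2D6, dextromethorphan/dextrorphan at 278 nm. Mean of three determinations, S.D.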

[3] = Stability in pooled, mixed-gender human liver microsomes; type: in vitro ADME
Procedure, shortened: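 Test compound incubated with 0.5 mg/mL microsomal protein in 100 mM potassium phosphate (pH 7.4), with 5 mM MgCl₂, 5 mM G-6-P, 0.5 U/mL G-6-P-DH and 2 mM NADPH. Mixtures were preincubated 3 min at 37 °C, started with NADPH and run 60 min. Aliquots taken at 0, 15, 30, 45 and 60 min were quenched in ice-cold acetonitrile and centrifuged. Supernatant analysed by reversed-phase HPLC-UV at 360 nm. Mean of three determinations, S.D.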

CYP 3A4 = CYP 3A4 (Homo sapiens, UniProt P08684); experiment: CYP 3A4 substrate activity in pooled human liver microsomes; type: in vitro ADME; details: relative to control (100%)
Sequence of CYP 3A4 (P08684 whole entry): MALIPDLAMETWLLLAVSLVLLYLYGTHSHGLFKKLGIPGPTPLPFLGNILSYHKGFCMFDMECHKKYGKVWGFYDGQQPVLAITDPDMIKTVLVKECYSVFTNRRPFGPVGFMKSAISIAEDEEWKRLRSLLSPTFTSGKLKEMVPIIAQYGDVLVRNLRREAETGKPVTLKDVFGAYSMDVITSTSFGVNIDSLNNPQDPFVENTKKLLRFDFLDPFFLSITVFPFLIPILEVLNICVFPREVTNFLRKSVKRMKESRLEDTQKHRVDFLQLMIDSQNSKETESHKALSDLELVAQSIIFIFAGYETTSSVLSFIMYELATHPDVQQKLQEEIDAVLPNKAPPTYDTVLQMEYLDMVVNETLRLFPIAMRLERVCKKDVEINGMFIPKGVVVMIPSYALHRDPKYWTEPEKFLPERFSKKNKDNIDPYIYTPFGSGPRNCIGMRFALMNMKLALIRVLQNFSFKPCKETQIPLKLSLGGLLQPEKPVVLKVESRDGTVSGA

Question: Which EC50 (HIV-1 NL4-3 [1]) does the source give for `O=C(O)C(=O)C=C(O)c1cc(Cc2ccc(F)cc2F)cn(Cc2ccccc2F)c1=O` [compound 1, 4-(5-(2,4-difluorobenzyl)-1-(2-fluorobenzyl)-2-oxo-1,2-dihydropyridin-3-yl)-4-hydroxy-2-oxobut-3-enoic acid] here?
Answer: 0.5 µM

Question: With “(1R,2R)-4-(5-(2,4-difluorobenzyl)-1-(2-fluorobenzyl)-2-oxo-1,2-dihydropyridin-3-yl)-4-hydroxy-N-(2-hydroxycyclopentyl)but-3-enamide [compound 4]” as the compound, how does the EC50 (HIV-1 NL4-3 [2]) read?
Answer: 0.0422 µM

Question: And the EC90 (HIV-1 NL4-3 [2])?
Answer: 0.871 µM

Question: And the CC50 (MAGI cells)?
Answer: 137 µM

Question: Which EC50 (HIV-1 NL4-3 [2]) does the source give for “(1S,2S)-4-(5-(2,4-difluorobenzyl)-1-(2-fluorobenzyl)-2-oxo-1,2-dihydropyridin-3-yl)-4-hydroxy-N-(2-hydroxycyclopentyl)but-3-enamide [compound 3]” here?
Answer: 0.025 µM and 0.0251 µM

Question: And the EC90 (HIV-1 NL4-3 [2])?
Answer: 0.415 µM

Question: What about the “Substrate Activity % ±S.D.” value (CYP 2D6; compound 3 at 12.5 µM) of the same compound?
Answer: 86 ±7%

Question: And the “Substrate Activity % ±S.D.” value (CYP 2D6; compound 3 at 25 µM)?
Answer: 87 ±17%

Question: What about the “Substrate Activity % ±S.D.” value (CYP 2D6; compound 3 at 50 µM) of the same compound?
Answer: 87 ±13%

Question: What about the “inhibition or activation of CYP 2D6 (result in words)” value (CYP 2D6; pooled human liver microsomes, dextromethorphan as substrate) of the same compound?
Answer: neither a significant inhibitor nor an activator

Question: And the CC50 (MAGI cells; read-out: CC50, concentration to reduce cell viability by 50%, MAGI cells, MTS dye reduction)?
Answer: 40.4 µM

Question: What about the “stability in pooled human liver microsomes (result in words)” value [3] of the same compound?
Answer: relatively stable

Question: What about the “Substrate Activity % ±S.D.” value (CYP 3A4; testosterone 100 µM, compound 3 at 12.5 µM) of the same compound?
Answer: 109 ±13%

Question: What about the “Substrate Activity % ±S.D.” value (CYP 3A4; testosterone 100 µM, compound 3 at 25 µM) of the same compound?
Answer: 97 ±18%

Question: What about the “Substrate Activity % ±S.D.” value (CYP 3A4; testosterone 100 µM, compound 3 at 50 µM) of the same compound?
Answer: 112 ±15%

Question: What about the “Substrate Activity % ±S.D.” value (CYP 3A4; triazolam 200 µM, compound 3 at 12.5 µM) of the same compound?
Answer: 124 ±23%

Question: And the “Substrate Activity % ±S.D.” value (CYP 3A4; triazolam 200 µM, compound 3 at 25 µM)?
Answer: 98 ±7%

Question: And the “Substrate Activity % ±S.D.” value (CYP 3A4; triazolam 200 µM, compound 3 at 50 µM)?
Answer: 100 ±8%
